Test results taken from publication PMC8116641 (Archives of Virology, 2021).
“Also recorded” adds a separate entry of the source. Read-outs that look alike come from different tables or passages of the source.

Columns and labels:
[1] = target: receptor-binding activity of viral HA of influenza A virus PR8 (H1N1) (Influenza A virus, UniProt P03452); format: biochemical
[2] = tested on: influenza A virus A/California/07/09 (H1N1)pdm09 (Cal (H1N1)pdm09); test: microbe, parasite or virus in culture; format: cell-based; conditions: for IC50: read-out: IC50 (50% inhibitory concentration)
[3] = tested on: influenza A viruses (H1, H1pdm09, and H3 subtypes); test: microbe, parasite or virus in culture; format: cell-based; conditions: read-out: IC50 value (depending on the virus)
[4] = tested on: influenza A virus A/Aichi/2/68 (H3N2) (Aichi (H3N2)); test: microbe, parasite or virus in culture; format: cell-based; conditions: for IC50: read-out: IC50 (50% inhibitory concentration)
[5] = tested on: influenza A virus PR8 (H1N1); format: cell-based
[6] = Cytotoxicity assay, microtetrazolium test; format: cell-based; conditions: dog, MDCK cells
Outline: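 MDCK cells were exposed for 48 h at 36°C in 5% CO2 to threefold serial dilutions of test compound in MEM, in triplicate. After two PBS washes, cells were incubated for 1 h with MTT ([…] in PBS). The formazan was dissolved in DMSO and OD was read at 535 nm. OD was plotted against concentration to calculate CC50.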

[7] = tested on: influenza A virus A/Puerto Rico/8/34 (H1N1) (PR8 (H1N1)); test: microbe, parasite or virus in culture; format: cell-based; conditions: for IC50: Influenza A virus, H1N1|PR8, MDCK, read-out: IC50 (50% virus-inhibiting concentration)

Sequence of receptor-binding activity of viral HA of influenza A virus PR8 (H1N1) (P03452 18-343 limits assumed): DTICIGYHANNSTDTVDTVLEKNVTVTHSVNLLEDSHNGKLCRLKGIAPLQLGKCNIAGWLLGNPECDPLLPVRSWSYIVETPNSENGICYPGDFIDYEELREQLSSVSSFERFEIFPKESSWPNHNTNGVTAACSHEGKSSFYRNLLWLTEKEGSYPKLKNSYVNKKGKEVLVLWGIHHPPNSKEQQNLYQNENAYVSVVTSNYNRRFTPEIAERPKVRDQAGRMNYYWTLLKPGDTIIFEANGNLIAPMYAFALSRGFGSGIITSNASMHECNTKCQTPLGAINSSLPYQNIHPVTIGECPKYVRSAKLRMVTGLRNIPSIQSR
Sequence of receptor-binding activity of viral HA of influenza A virus PR8 (H1N1) (P03452 344-565 limits assumed): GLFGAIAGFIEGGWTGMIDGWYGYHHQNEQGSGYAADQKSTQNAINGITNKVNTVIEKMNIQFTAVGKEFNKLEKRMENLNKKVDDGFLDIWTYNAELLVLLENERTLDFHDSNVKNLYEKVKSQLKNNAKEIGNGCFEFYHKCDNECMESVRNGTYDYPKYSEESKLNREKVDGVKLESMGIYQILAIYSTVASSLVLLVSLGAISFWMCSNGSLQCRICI

Structure (SMILES) | CC50 at 48 h [6] | SI (selectivity index, CC50/IC50) [7] | IC50 [7] | also measured
CC1(C)[C@H]2CC[C@]1(C)[C@H](OC(=O)C[N+](C)(C)C)C2.[I-] [10a, N,N,N-Trimethyl-2-oxo-2-((1S,2R,4S)-1,7,7-trimethylbicyclo[2.2.1]heptan-2-yloxy)ethanaminium iodide] | 1310 ± 126 µM | 546 | 2.4 ± 0.4 µM | Effect on hemagglutination titer of the virus [1]: did not change this value; SI (selectivity index, CC50/IC50) [2]: 78; IC50 ([2]; Influenza A virus, H1N1, MDCK): 16.9 µM; IC50 [2]: 16.8 ± 3.1 µM; IC50 [3]: 2.4 to 16.8 µM; SI (selectivity index, CC50/IC50) [4]: 142; IC50 [4]: 9.2 ± 1.3 µM; Infectious activity of the virus when compound is added late [5]: not statistically different from the control values; Time of addition at which the compound is most effective [5]: most effective when added at the early stages of the viral life cycle; also recorded: most effective when added within 0–2 hours after infection
CC1(C)[C@H]2CC[C@]1(C)[C@H](OC(=O)CCC[N+](C)(C)C)C2 [10c, N,N,N-Trimethyl-4-oxo-4-((1S,2R,4S)-1,7,7-trimethylbicyclo[2.2.1]heptan-2-yloxy)butan-1-aminium iodide] | 264 ± 15 µM |  | > 117 µM | 
CC[N+](C)(CC)CC(=O)O[C@H]1C[C@@H]2CC[C@@]1(C)C2(C)C.[I-] [11a, N,N-Diethyl-N-methyl-2-oxo-2-((1S,2S,4S)-1,7,7-trimethylbicyclo[2.2.1]heptan-2-yloxy)ethanaminium iodide] | 850 ± 38 µM | 3 | 316 ± 40 µM | 
CC[N+](C)(CC)CCC(=O)O[C@H]1C[C@@H]2CC[C@@]1(C)C2(C)C [11b, N,N-Diethyl-N-methyl-3-oxo-3-((1S,2S,4S)-1,7,7-trimethylbicyclo[2.2.1]heptan-2-yloxy)propan-1-aminium iodide] | 69 ± 6 µM |  | > 37 µM | 
NC12CC3CC(CC(C3)C1)C2 [Amantadine, reference compound] | 284 ± 21 µM | 4 | 64.2 ± 4.7 µM | 
CC(N)C1C[C@@H]2CC[C@H]1C2 (stereo partly drawn) [Deitiforine, reference compound] | 1270 ± 81 µM |  |  | 
NC(=O)c1ncn([C@@H]2O[C@H](CO)[C@@H](O)[C@H]2O)n1 [Ribavirin, reference compound] | > 2000 µM | >81 | 24.6 µM | SI (selectivity index, CC50/IC50) [2]: 61; IC50 ([2]; Influenza A virus, H1N1, MDCK): 35 ± 4.6 µM; SI (selectivity index, CC50/IC50) [4]: 52; IC50 ([4]; Influenza A virus, H3N2, MDCK): 41 ± 3.9 µM
CC(N)C12CC3CC(CC(C3)C1)C2 (stereo not drawn) [Rimantadine, reference compound] | 335 ± 27 µM | 5 | 67 ± 4.9 µM | 
CC1(C)[C@@H]2CC[C@@]1(C)/C(=N/CC[N+](C)(C)C)C2.[I-] [compound 6, N,N,N-Trimethyl-2-((E)-((1R,4R)-1,7,7-trimethylbicyclo[2.2.1]heptan-2-ylidene)amino)ethanaminium iodide] | > 2100 µM | > 18 | 115 ± 10 µM | 
CC1(C)[C@@H]2CC[C@@]1(C)/C(=N/CCC[N+](C)(C)C)C2.[I-] [compound 7, N,N,N-Trimethyl-3-((E)-((1R,4R)-1,7,7-trimethylbicyclo[2.2.1]heptan-2-ylidene)amino)propan-1-aminium iodide] | > 1990 µM | > 14 | 144 ± 12 µM | 
